Results taken from article PMC8458982 (The Journal of Biological Chemistry, 2021).

Columns and labels:
mTRPC6 mutant ^mN701A = mTRPC6 mutant ^mN701A (Mus musculus, UniProt Q61143, N701A); test: whole-cell patch-clamp, mTRPC6 mutant N701A; assay type: cell-based; conditions: saturated agonist
How it was run: (§1)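 Transiently transfected HEK293 cells expressing mouse or human TRPC6 WT, or sequence-verified mouse point mutants, recorded 24–48 h post-transfection. Conventional whole-cell clamp at −60 mV and 23 °C, gap-free; test compound applied by Y-tube. Pipette: CsCl/HEPES/BAPTA, 400 nM free Ca2+, pH 7.2. Bath: NaCl-based, 2 mM CaCl2, pH 7.4. EC50 from Hill fit of concentration–current data. Mutant screen used current ratios (10/5 μM or 3/1 μM). At least 3 transfection batches.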

mTRPC6 mutant ^mE672D = molecular target: T1, mTRPC6 mutant ^mE672D (Mus musculus, UniProt Q61143, E672D); test: whole-cell patch-clamp, mTRPC6 mutant E672D; assay type: cell-based
T1 sequence (Q61143 1-930 E672D): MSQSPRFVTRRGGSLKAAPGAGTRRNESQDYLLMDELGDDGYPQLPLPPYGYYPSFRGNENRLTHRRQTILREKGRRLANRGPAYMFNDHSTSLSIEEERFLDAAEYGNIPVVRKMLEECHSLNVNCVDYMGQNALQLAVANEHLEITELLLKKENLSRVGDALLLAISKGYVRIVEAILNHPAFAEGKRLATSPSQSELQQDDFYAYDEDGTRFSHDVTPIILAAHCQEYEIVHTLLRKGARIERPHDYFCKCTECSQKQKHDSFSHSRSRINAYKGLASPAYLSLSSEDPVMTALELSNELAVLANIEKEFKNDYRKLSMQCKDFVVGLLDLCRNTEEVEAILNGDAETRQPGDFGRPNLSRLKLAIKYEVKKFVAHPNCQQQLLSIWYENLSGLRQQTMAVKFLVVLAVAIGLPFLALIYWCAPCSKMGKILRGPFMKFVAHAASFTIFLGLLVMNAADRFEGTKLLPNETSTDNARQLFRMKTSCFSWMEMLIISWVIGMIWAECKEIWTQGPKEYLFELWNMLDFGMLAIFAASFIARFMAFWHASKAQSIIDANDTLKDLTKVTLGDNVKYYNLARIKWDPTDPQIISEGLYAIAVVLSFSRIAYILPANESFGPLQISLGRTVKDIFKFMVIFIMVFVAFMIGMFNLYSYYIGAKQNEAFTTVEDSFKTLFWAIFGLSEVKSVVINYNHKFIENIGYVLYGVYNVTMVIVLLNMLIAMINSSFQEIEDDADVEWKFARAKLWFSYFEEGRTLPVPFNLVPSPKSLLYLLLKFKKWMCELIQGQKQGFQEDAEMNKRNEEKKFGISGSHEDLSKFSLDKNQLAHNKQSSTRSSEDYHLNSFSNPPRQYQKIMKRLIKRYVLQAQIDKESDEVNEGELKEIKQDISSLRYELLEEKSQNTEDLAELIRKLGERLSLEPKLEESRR
How it was run: as §1

mTRPC6 mutant ^mT487L = test: whole-cell patch-clamp, mTRPC6 mutant T487L; assay type: cell-based, mouse; conditions: ^mT487L (S1 pocket)
How it was run: as §1

mTRPC6 mutant ^mF678W = mTRPC6 mutant ^mF678W (Mus musculus, UniProt Q61143, F678W); test: whole-cell patch-clamp, mTRPC6 mutant F678W; assay type: cell-based; conditions: saturated agonist
mTRPC6 mutant ^mF678W, sequence (Q61143 whole entry F678W): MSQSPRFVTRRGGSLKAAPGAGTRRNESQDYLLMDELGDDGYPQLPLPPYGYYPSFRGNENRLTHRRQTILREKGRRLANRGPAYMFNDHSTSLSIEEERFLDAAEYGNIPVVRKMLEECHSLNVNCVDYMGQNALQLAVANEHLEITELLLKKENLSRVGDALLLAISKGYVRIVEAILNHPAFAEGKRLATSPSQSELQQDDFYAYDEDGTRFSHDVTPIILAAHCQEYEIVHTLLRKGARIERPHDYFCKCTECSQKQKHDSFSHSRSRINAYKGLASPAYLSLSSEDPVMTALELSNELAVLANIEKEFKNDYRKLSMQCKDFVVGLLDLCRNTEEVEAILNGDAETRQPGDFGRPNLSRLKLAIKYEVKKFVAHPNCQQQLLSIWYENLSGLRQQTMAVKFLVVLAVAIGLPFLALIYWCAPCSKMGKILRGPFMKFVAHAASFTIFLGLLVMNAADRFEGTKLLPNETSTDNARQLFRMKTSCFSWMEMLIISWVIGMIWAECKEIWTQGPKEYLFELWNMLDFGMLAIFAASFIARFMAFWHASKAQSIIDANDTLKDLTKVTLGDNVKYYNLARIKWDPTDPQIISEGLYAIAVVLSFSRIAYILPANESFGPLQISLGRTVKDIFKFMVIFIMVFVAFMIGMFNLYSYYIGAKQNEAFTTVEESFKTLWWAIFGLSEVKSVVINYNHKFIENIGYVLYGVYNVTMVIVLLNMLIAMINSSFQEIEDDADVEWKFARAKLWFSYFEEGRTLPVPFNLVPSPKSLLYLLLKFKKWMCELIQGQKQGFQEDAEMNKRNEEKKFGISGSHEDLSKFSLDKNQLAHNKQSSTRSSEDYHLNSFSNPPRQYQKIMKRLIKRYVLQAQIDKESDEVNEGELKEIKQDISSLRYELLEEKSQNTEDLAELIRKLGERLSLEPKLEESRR
How it was run: as §1

mTRPC6 mutant ^mY704W = mTRPC6 mutant ^mY704W (Mus musculus, UniProt Q61143, Y704W); test: whole-cell patch-clamp, mTRPC6 mutant Y704W; assay type: cell-based
mTRPC6 mutant ^mY704W, sequence (Q61143 whole entry Y704W): as the sequence (Q61143 whole entry F678W) above, with W678F, Y704W counted along it
How it was run: as §1

mTRPC6 mutant ^mN701Q = mTRPC6 mutant ^mN701Q (Mus musculus, UniProt Q61143, N701Q); test: whole-cell patch-clamp, mTRPC6 mutant N701Q; assay type: cell-based
mTRPC6 mutant ^mN701Q, sequence (Q61143 whole entry N701Q): as the sequence (Q61143 whole entry F678W) above, with W678F, N701Q counted along it
How it was run: as §1

mTRPC6 mutant ^mW679A = mTRPC6 mutant ^mW679A (Mus musculus, UniProt Q61143, W679A); test: whole-cell patch-clamp, mTRPC6 mutant W679A; assay type: cell-based; conditions: saturated agonist
mTRPC6 mutant ^mW679A, sequence (Q61143 whole entry W679A): as the sequence (Q61143 whole entry F678W) above, with W678F, W679A counted along it
How it was run: as §1

hTRPC6 mutant ^hE673D = hTRPC6 mutant ^hE673D (Homo sapiens, UniProt Q9Y210, E673D); test: whole-cell patch-clamp, hTRPC6 mutant E673D; assay type: cell-based
hTRPC6 mutant ^hE673D, sequence (Q9Y210 whole entry E673D): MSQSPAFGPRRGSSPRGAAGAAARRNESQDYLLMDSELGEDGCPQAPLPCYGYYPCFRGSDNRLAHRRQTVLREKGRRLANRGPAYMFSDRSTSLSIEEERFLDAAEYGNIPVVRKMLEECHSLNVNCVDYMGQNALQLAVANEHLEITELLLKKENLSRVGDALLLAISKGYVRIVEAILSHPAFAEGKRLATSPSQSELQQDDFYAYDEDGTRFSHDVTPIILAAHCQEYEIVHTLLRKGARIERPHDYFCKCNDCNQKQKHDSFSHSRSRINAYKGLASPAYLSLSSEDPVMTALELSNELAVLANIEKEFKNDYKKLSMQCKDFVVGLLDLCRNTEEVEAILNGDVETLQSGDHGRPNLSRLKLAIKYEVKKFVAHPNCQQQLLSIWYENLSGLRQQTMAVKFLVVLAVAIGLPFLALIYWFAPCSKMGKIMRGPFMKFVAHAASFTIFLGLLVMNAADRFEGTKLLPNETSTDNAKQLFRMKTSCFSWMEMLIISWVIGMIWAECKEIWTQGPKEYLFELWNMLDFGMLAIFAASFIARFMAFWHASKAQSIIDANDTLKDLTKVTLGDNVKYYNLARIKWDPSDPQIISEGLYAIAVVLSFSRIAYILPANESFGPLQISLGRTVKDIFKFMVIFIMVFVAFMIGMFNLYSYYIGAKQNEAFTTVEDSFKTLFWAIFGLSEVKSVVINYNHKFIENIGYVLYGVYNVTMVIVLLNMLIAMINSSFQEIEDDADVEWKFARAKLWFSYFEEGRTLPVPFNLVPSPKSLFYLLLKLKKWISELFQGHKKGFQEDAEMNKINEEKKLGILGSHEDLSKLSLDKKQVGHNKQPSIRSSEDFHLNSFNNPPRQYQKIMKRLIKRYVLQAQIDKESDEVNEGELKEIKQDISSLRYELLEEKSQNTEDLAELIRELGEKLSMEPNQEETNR

mTRPC6 mutant ^mL684V = mTRPC6 mutant ^mL684V (Mus musculus, UniProt Q61143, L684V); test: whole-cell patch-clamp, mTRPC6 mutant L684V; assay type: cell-based; conditions: ^mL684V (S3 pocket)
mTRPC6 mutant ^mL684V, sequence (Q61143 whole entry L684V): as the sequence (Q61143 whole entry F678W) above, with W678F, L684V counted along it
How it was run: as §1

hTRPC6 mutant ^hE672C = hTRPC6 mutant ^hE672C (Homo sapiens, UniProt Q9Y210, E672C); test: whole-cell patch-clamp, hTRPC6 mutant E672C; assay type: cell-based
hTRPC6 mutant ^hE672C, sequence (Q9Y210 whole entry E672C): as the sequence (Q9Y210 whole entry E673D) above, with E672C, D673E counted along it

mTRPC6 mutant ^mV709A = mTRPC6 mutant ^mV709A (Mus musculus, UniProt Q61143, V709A); test: whole-cell patch-clamp, mTRPC6 mutant V709A; assay type: cell-based
mTRPC6 mutant ^mV709A, sequence (Q61143 whole entry V709A): as the sequence (Q61143 whole entry F678W) above, with W678F, V709A counted along it
How it was run: as §1

TRPC3/6/7 = conditions: read-out: EC50 (concentration yielding half maximum response); measured by patch-clamp rather than calcium imaging; cited from earlier work
mTRPC6^N701Q = mTRPC6^N701Q (Mus musculus, UniProt Q61143, N701Q); test: single-channel outside-out recording, mTRPC6 N701Q; assay type: cell-based; conditions: 100 μM agonist, −60 mV
mTRPC6^N701Q, sequence (Q61143 whole entry N701Q): as the sequence (Q61143 whole entry F678W) above, with W678F, N701Q counted along it
How it was run: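 Excised outside-out or inside-out patches (macro-patch or single-channel) from transfected HEK293 cells, 24–48 h post-transfection, 23 °C. Polished borosilicate pipettes of 8–12 MΩ; holding potential −60 mV. Same solutions as whole-cell recordings (CsCl-based internal, 400 nM free Ca2+, pH 7.2; NaCl-based external, pH 7.4). Sampled at 50 kHz, 2 kHz filter, low-pass 300 Hz; unitary current and conductance measured.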

mTRPC6 mutant ^mY657W = test: whole-cell patch-clamp, mTRPC6 mutant Y657W; assay type: cell-based, mouse; conditions: ^mY657W (S1 pocket)
How it was run: as §1

mTRPC6 mutant ^mY704A = mTRPC6 mutant ^mY704A (Mus musculus, UniProt Q61143, Y704A); test: whole-cell patch-clamp, mTRPC6 mutant Y704A; assay type: cell-based; conditions: saturated agonist
mTRPC6 mutant ^mY704A, sequence (Q61143 whole entry Y704A): as the sequence (Q61143 whole entry F678W) above, with W678F, Y704A counted along it
How it was run: as §1

mTRPC6 mutant ^mS685T = mTRPC6 mutant ^mS685T (Mus musculus, UniProt Q61143, S685T); test: whole-cell patch-clamp, mTRPC6 mutant S685T; assay type: cell-based; conditions: ^mS685T (S3 pocket)
mTRPC6 mutant ^mS685T, sequence (Q61143 whole entry S685T): as the sequence (Q61143 whole entry F678W) above, with W678F, S685T counted along it
How it was run: as §1

mTRPC6 mutant ^mN701A, sequence (Q61143 whole entry N701A): as the sequence (Q61143 whole entry F678W) above, with W678F, N701A counted along it

Structure (SMILES): CCOC(=O)N1CCC(c2cc(O)n3nc(C)c(-c4ccc(F)cc4)c3n2)CC1 [M085, Ethyl 4-(3-(4-fluorophenyl)-7-hydroxy-2-methylpyrazolo[1,5-a]pyrimidin-5-yl)piperidine-1-carboxylate]
- agonist-induced current (mTRPC6 mutant ^mN701A): disappearance
- EC50 (mTRPC6 mutant ^mE672D): 25.1 ± 5.64 µM
- ratio of M085 activation current I10 μM/I5 μM (mTRPC6 mutant ^mE672D; ^mE672D (S2 pocket)): 3.27 ± 0.91
- Imax (maximal current density) (mTRPC6 mutant ^mE672D; ^mE672D, 100 μM agonist): 10.28 ± 1.19 pA/pF
- ratio of M085 activation current I10 μM/I5 μM (mTRPC6 mutant ^mT487L): 1.26 ± 0.22
- agonist-induced current (channel function) (mTRPC6 mutant ^mF678W): complete loss of function
- EC50 (mTRPC6 mutant ^mY704W): 26.7 ± 4.04 µM
- Imax (maximal current density) (mTRPC6 mutant ^mY704W; ^mY704W, 100 μM agonist): 3.27 ± 1.12 pA/pF
- EC50 (mTRPC6 mutant ^mN701Q): 55.7 ± 15.2 µM
- Imax (maximal current density) (mTRPC6 mutant ^mN701Q; ^mN701Q, 100 μM agonist): 2.11 ± 1.04 pA/pF
- agonist-induced current (mTRPC6 mutant ^mW679A): disappearance
- EC50 (hTRPC6 mutant ^hE673D): 22.1 ± 5.46 µM
- agonistic effect (mTRPC6 mutant ^mL684V): loss of agonistic effect
- EC50 (hTRPC6 mutant ^hE672C): 50.2 ± 6.65 µM
- EC50 (mTRPC6 mutant ^mV709A): 6.95 ± 2.13 µM
- EC50 (TRPC3/6/7): 4.66 ± 0.03 µM
- unit current (mTRPC6^N701Q): about 1.1 pA
- ratio of M085 activation current I10 μM/I5 μM (mTRPC6 mutant ^mY657W): 1.68 ± 0.24
- agonist-induced current (mTRPC6 mutant ^mY704A): disappearance
- agonistic effect (mTRPC6 mutant ^mS685T): loss of agonistic effect
